Assay results reported in the M2OR odorant receptor database.
Substitutions are numbered along the chain they refer to.

Legend:
Conditions in all cases: stereoisomer not certain
OR4S2 (Homo sapiens) = target: T1, OR4S2 (Homo sapiens) (UniProt Q8NH73)
T1 sequence (whole entry): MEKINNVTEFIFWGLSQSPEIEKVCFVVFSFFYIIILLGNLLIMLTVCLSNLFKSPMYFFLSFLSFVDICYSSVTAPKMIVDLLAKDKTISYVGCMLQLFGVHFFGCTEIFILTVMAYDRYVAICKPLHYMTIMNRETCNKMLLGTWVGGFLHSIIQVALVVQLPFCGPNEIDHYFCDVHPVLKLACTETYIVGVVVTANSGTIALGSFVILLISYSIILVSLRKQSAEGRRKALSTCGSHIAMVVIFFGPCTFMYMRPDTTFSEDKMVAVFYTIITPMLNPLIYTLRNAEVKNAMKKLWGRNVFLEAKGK
Method in brief: (§1)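 Each entry records the cell line, G-protein, co-transfected protein and tags used. Methods varied with the source, often transient luciferase assays in mammalian cell lines. A receptor–molecule pair is called responsive (active) if the original authors judged its signal statistically different from baseline and non-responsive (inactive) otherwise.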

OR4X1 (Homo sapiens) = target: T2, OR4X1 (Homo sapiens) (UniProt Q8NH49)
T2 sequence (whole entry): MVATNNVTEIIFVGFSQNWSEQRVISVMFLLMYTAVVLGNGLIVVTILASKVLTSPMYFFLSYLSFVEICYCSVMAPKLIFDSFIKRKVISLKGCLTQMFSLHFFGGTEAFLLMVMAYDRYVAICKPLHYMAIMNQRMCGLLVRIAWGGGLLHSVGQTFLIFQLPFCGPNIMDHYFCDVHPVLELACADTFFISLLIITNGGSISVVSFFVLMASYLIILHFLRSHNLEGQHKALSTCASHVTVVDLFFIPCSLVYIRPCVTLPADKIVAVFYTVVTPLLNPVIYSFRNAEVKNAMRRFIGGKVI
Method in brief: as §1

OR4X2 (Homo sapiens) = target: T3, OR4X2 (Homo sapiens) (UniProt Q8NGF9)
T3 sequence (whole entry): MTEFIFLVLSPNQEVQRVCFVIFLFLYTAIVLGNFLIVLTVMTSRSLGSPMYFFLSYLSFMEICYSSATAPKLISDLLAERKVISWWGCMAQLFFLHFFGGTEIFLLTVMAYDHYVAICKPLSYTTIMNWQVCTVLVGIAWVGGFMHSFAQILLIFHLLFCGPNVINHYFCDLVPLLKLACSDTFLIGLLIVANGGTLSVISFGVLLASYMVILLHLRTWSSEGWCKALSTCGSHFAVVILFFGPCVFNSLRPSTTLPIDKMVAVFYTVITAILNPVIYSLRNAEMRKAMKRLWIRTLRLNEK
Method in brief: as §1

OR51A2 (Homo sapiens) = target: T4, OR51A2 (Homo sapiens) (UniProt Q8NGJ7)
T4 sequence (whole entry): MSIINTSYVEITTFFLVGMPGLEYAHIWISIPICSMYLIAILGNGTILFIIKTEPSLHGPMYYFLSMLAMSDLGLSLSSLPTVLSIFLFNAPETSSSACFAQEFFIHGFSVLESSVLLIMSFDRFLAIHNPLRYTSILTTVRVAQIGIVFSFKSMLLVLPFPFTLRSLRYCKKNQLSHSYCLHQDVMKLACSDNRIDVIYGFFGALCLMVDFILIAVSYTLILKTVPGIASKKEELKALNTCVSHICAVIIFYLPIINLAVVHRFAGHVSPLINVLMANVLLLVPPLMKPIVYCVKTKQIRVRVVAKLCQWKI
Method in brief: as §1

OR51A4 (Homo sapiens) = target: T5, OR51A4 (Homo sapiens) (UniProt Q8NGJ6)
T5 sequence (whole entry): T4 sequence (whole entry) with G59E, T94I, S97N, S167N, P227L, E235Q, G267R, M288T, K289N, W311R
Method in brief: as §1

OR51A7 (Homo sapiens) = target: T6, OR51A7 (Homo sapiens) (UniProt Q8NH64)
T6 sequence (whole entry): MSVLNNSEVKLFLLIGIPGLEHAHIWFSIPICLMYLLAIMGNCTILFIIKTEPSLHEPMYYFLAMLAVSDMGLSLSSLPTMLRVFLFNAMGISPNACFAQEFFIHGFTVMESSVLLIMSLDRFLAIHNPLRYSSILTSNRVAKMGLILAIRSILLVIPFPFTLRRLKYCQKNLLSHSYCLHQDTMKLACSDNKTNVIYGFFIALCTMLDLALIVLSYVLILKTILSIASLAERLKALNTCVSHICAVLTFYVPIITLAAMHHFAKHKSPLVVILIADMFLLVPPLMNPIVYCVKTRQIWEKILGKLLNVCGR
Method in brief: as §1

OR51B2 (Homo sapiens) = target: T7, OR51B2 (Homo sapiens) (UniProt Q9Y5P1)
T7 sequence (whole entry): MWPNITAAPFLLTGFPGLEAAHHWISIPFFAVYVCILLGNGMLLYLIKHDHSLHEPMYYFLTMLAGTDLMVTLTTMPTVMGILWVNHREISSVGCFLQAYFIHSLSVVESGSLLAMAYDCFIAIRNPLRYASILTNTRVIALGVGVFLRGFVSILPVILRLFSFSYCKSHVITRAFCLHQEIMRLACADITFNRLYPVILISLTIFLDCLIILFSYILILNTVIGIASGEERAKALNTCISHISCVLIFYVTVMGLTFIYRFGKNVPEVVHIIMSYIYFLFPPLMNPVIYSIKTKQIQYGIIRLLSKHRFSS
Method in brief: as §1

OR51B4 (Homo sapiens) = target: T8, OR51B4 (Homo sapiens) (UniProt Q9Y5P0)
T8 sequence (whole entry): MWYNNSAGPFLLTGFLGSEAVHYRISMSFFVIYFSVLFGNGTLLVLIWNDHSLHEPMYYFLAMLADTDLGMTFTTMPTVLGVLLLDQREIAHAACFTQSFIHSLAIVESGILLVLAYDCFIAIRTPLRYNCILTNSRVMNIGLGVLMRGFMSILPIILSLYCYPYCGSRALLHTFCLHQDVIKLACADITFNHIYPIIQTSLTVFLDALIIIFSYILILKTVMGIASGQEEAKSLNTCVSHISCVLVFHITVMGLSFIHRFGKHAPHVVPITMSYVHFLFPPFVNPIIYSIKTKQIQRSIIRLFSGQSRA
Method in brief: as §1

OR51B5 (Homo sapiens) = target: T9, OR51B5 (Homo sapiens) (UniProt Q9H339)
T9 sequence (whole entry): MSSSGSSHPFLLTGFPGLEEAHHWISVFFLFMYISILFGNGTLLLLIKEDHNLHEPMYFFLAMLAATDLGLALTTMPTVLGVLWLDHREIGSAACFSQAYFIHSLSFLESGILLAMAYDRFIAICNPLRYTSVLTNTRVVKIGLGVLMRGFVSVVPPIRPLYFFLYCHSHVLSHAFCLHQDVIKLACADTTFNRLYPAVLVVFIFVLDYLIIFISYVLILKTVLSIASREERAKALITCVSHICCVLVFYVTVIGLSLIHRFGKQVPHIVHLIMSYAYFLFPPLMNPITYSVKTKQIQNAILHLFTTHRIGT
Method in brief: as §1

OR51B6 (Homo sapiens) = target: T10, OR51B6 (Homo sapiens) (UniProt Q9H340)
T10 sequence (whole entry): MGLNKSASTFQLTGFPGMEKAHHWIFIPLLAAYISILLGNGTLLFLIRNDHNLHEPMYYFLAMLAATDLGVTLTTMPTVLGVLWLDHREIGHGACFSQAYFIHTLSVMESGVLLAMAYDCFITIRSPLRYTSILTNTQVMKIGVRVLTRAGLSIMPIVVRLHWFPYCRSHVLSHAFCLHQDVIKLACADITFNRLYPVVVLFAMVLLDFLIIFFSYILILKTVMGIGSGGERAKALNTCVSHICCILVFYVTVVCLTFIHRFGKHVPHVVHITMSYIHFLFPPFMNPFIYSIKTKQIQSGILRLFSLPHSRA
Method in brief: as §1

OR51D1 (Homo sapiens) = target: T11, OR51D1 (Homo sapiens) (UniProt Q8NGF3)
T11 sequence (whole entry): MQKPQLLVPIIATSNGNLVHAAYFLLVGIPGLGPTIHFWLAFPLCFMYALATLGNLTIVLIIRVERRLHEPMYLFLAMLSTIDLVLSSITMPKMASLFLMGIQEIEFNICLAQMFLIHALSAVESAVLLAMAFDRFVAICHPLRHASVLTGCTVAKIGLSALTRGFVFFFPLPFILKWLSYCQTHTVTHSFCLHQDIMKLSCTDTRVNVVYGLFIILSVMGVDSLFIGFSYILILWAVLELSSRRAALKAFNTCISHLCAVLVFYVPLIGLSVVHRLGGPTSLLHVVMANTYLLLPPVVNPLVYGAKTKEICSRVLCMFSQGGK
Method in brief: as §1

OR51E1 (Homo sapiens) = target: T12, OR51E1 (Homo sapiens) (UniProt Q8TCB6)
T12 sequence (whole entry): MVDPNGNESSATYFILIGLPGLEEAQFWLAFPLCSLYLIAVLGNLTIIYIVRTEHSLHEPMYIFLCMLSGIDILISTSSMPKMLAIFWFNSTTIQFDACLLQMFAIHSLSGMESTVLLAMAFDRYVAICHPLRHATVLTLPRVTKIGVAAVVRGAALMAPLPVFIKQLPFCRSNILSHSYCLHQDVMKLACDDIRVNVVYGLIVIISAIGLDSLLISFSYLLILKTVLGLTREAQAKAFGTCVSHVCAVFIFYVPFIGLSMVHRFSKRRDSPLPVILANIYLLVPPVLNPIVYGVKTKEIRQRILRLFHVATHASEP
Method in brief: as §1

OR51E2 (Homo sapiens) = target: T13, OR51E2 (Homo sapiens) (UniProt Q9H255)
T13 sequence (whole entry): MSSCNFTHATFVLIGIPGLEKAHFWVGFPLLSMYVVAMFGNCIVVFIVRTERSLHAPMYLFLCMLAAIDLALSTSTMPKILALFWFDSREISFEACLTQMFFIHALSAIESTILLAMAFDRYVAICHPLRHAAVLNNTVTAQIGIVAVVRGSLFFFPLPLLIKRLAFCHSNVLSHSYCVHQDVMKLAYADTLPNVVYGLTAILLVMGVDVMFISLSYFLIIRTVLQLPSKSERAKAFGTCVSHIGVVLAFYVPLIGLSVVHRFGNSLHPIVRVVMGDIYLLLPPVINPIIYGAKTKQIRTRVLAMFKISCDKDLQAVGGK
Method in brief: as §1

OR51F1 (Homo sapiens) = target: T14, OR51F1 (Homo sapiens) (UniProt A6NGY5)
T14 sequence (whole entry): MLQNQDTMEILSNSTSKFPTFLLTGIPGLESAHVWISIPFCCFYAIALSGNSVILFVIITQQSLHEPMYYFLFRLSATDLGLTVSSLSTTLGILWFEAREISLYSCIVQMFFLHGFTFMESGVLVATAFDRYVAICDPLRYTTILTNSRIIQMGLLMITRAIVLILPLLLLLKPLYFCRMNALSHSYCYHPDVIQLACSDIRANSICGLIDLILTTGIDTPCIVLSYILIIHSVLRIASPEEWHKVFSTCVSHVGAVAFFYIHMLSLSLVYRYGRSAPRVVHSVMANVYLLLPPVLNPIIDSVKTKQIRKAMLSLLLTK
Method in brief: as §1

OR51F2 (Homo sapiens) = target: T15, OR51F2 (Homo sapiens) (UniProt Q8NH61)
T15 sequence (whole entry): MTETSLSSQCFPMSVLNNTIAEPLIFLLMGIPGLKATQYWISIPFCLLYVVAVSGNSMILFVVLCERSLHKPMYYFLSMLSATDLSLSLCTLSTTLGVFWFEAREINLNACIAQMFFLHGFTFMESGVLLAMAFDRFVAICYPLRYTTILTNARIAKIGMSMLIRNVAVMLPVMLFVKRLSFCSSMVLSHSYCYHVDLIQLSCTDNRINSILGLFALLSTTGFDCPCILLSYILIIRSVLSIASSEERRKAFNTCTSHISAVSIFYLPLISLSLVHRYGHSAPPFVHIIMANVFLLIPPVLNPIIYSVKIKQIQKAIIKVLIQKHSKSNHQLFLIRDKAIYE
Method in brief: as §1

OR51G1 (Homo sapiens) = target: T16, OR51G1 (Homo sapiens) (UniProt Q8NGK1)
T16 sequence (whole entry): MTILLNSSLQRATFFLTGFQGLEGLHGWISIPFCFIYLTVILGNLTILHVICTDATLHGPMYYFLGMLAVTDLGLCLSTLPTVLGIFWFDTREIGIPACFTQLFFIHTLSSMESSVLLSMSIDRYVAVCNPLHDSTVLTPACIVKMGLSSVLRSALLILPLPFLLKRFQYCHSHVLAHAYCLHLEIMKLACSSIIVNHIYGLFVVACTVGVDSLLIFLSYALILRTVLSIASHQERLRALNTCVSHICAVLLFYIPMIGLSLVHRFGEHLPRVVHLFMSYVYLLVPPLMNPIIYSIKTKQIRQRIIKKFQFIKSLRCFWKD
Method in brief: as §1

OR51G2 (Homo sapiens) = target: T17, OR51G2 (Homo sapiens) (UniProt Q8NGK0)
T17 sequence (whole entry): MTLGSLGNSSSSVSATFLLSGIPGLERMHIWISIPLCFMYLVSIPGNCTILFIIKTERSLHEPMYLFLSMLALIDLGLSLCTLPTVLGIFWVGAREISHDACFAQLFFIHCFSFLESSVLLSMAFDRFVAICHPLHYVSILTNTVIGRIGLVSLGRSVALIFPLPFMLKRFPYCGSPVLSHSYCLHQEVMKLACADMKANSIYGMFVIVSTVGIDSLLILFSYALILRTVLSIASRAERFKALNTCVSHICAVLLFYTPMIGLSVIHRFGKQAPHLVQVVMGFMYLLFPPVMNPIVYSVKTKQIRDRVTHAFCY
Method in brief: as §1

OR51I1 (Homo sapiens) = target: T18, OR51I1 (Homo sapiens) (UniProt Q9H343)
T18 sequence (whole entry): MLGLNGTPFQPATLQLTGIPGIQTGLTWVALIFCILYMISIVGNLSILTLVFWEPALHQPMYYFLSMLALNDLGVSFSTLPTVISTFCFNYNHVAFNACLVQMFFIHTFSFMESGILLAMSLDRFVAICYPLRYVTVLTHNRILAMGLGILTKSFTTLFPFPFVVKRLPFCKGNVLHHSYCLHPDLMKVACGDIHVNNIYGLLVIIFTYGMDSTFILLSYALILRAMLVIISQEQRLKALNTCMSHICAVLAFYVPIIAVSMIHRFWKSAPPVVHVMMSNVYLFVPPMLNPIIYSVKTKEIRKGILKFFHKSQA
Method in brief: as §1

Measured: odorant receptor agonist call

CCCCCCC=CCCC=O
inactive: all assays above

CCCC(=O)CC
inactive: OR51B5 (Homo sapiens)
